# SIAE primary: blocks human sialic acid acetylesterase. Q9HAT2. inhibition, % at 9.66 µM. 370,000 compounds, 0.69% hits. AID 1053197. SIAE FP-Rh probe binding, fluorescence polarization;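 active means inhibition above a cutoff: mean of compounds within the control limits plus 3 SD of those, cut at about 17% in these data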;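 further: 0% = plate median of compound wells and 100% = probe without SIAE protein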
# Target sequence (Q9HAT2 whole entry, looked up): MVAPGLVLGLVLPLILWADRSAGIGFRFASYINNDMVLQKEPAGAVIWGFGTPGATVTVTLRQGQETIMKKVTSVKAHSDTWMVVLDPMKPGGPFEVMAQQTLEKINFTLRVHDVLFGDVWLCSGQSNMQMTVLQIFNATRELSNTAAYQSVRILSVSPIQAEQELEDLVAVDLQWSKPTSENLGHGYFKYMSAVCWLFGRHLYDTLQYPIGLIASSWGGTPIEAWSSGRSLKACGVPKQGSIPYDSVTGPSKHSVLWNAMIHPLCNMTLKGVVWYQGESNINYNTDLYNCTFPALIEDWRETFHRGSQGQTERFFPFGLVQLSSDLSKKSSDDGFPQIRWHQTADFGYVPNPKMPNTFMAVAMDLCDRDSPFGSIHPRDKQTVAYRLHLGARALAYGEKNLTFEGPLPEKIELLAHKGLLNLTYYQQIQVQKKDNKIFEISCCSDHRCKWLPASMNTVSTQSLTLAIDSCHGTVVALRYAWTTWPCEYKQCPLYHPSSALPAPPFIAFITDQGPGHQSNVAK
# HTRA1 inhibitor: blocks human HTRA1 serine peptidase. Q92743. recombinant HTRA1, FP-rhodamine activity-based probe, fluorescence polarization. inhibition, % at 5.96 µM. 340,000 compounds, 0.5% hits; in the data active means inhibition above about 36%;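 further: 0% = enzyme with DMSO and 100% = wells lacking enzyme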
# ABHD4 inh: ABHD4 (mouse) inhibition, primary FP screen; purified mABHD4, FP-Rh probe fluorescence polarization; inhibition, % at 8.92 µM; 370,000 compounds, 0.54% hits; AID 720543;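 active means inhibition exceeding the mean over every tested compound plus 3 SD, cut at about 30% in these data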;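 further: 0% = plate median of compound wells and 100% = S159A mutant with DMSO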
#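 system = mouse ABHD4 enzyme, wild type | medium = HEPES pH 7.0, NaCl, Pluronic buffer | also added = FP-Rh probe | incubation = Enzyme–compound pre-incubation 45 min, then probe 60 min, both 25 °C | technique = fluorescence polarization, excitation 525 nm, emission 598 nm, BODIPY TMR filters | controls = S159A mutant high control, sample median low control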
# TCR-CD3 inh: inhibitors of human TCR-CD3 interaction; TAMRA-labeled TCR probe fluorescence, biochemical; AID 651800; 360,000 compounds, 0.37% hits; inhibition, % at 9.4 µM; in the data active means inhibition above about 19%;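 further: recombinant mutant TCR 2C K166C tagged with TAMRA read by polarization; 0% = receptor in buffer alone and 100% = receptor with positive control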
# rCAG RNA binder: r(CAG) repeat RNA binding; TO-PRO-1 dye displacement fluorescence; inhibition, % at 3 µM; 370,000 compounds, 1.3% hits;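 active means inhibition above the plate cutoff, the mean of all test compounds on that plate plus 3 SD, cut at about 35% in these data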;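 further: 0% = DMSO alone and 100% = 100 µM mitoxantrone as full dye displacement; higher means more dye released from RNA so lower well fluorescence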
# rCAG bind conf: r(CAG) RNA repeat binding, confirmation | shares compounds with rCAG RNA binder | TO-PRO-1 dye displacement fluorescence | inhibition, % at 3 µM | 4,300 compounds, 70% hits | AID 652065;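 active means inhibition above a per-plate cutoff, the mean inhibition of sample wells plus 3 SD, cut at about 35% in these data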;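 further: loss of TO-PRO-1 fluorescence as compound displaces dye from 1x1 AA loop RNA; 0% = DMSO only wells and 100% = 100 µM mitoxantrone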
# DNA CAG counter: DNA CAG dye complex inhibition counter-screen; shares compounds with rCAG RNA binder; d(CAG) DNA oligo TO-PRO-1 dye displacement, fluorescence; inhibition, % at 3 µM; 4,300 compounds, 94% hits;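 active means inhibition above its plate's cutoff, the mean test-well inhibition plus 3 SD, cut at about 4.8% in these data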;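 further: 0% = DNA dye mix with DMSO and 100% = 100 µM mitoxantrone; hits displace the dye from DNA and so lower well fluorescence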
# DNA CAG DR: counter-screen for rCAG binders: inhibitors of DNA CAG TO-PRO-1 complex | shares compounds with rCAG RNA binder | DNA CAG/GTC duplex TO-PRO-1 dye displacement fluorescence | IC50, µM | 250 compounds, 20% hits | AID 686960; in the data active means IC50 below about 10 µM
# Active calls of the source: *; i = inactive; / = no result shown. The list is not random: actives were taken first. Their share in the collection is about 2.5%.
SMILES,SIAE primary,HTRA1 inhibitor,ABHD4 inh,TCR-CD3 inh,rCAG RNA binder,rCAG bind conf,DNA CAG counter,others
O=C(CSc1nnc(SCc2ccc(Cl)cc2)s1)N/N=C/c1c[nH]c2ccccc12,0,-5,5,1,7,/,/,
O=C(CN1C(=O)S/C(=C\c2cccs2)C1=O)Nc1ccc(C(=O)O)c(O)c1,8,-18,-29,14,67*,40*,10*,
Cc1ccsc1/C=C/C1=Cc2c(sc(NC(=O)CSc3n[nH]c(N)n3)c2C#N)C(C)(C)C1,-14,-21,-6,-4,55*,53*,26*,
Cc1ccc(S(=O)(=O)NN=C(c2ccccc2)c2cccs2)cc1,-5,-1,-13,4,36*,19,6.7*,
CCN(CC)c1ccc(S(=O)(=O)N(CC)CC)cc1NC(=O)C1CCCC1,4,-19,2,1,-10,/,/,
Cc1ccccc1-c1cc(C(=O)Nc2sc(C(=O)OC(C)C)c(C)c2C#N)c2ccccc2n1,-24,-13,4,1,47*,62*,28*,
CC1CC(=O)Nc2ccccc2N1S(=O)(=O)c1ccc(C#N)cc1 (centres undefined),0,-2,0,3,1,/,/,
CC1(C(=O)NS(=O)(=O)c2cccc(OC(F)F)c2)CCN1C(=O)CC(c1ccccc1)c1ccccc1 (centres undefined),0,/,6,2,52*,46*,14*,
Cn1c(N)c(C(=O)COC(=O)c2cc(-c3ccco3)nc3ccccc23)c(=O)n(C)c1=O,4,24,-5,18,49*,45*,20*,
CC1=NN(C(=O)c2ccccc2C)C(O)(c2ccc(Cl)cc2)C1 (centres undefined),6,21,-2,14,-2,/,/,
Cc1oc2c(cc(NS(=O)(=O)c3ccc(F)cc3)c3ccccc32)c1C(=O)O,9,7,12,-1,22,/,/,
Cc1ccc(-c2[nH]nc(N)c2N=Nc2cccc(Cl)c2C)cc1,4,-1,10,-1,42*,23,12*,
COc1cc(/C=C2\C(=N)N3N=C(S(C)(=O)=O)SC3=NC2=O)ccc1OCCOc1ccc(C)cc1,-10,-4,-18,-5,24,/,/,
COc1ccc(CN2C[C@]3(C=C4CCCCC4n4c(=O)n(-c5ccccc5)c(=O)n43)N=C2NC(=O)c2ccccc2)c(OC)c1 (some centres undefined),5,/,-3,/,52*,50*,21*,
O=C(NNc1c(Cl)cc(Cl)cc1Cl)c1cccc([N+](=O)[O-])c1,-14,-9,-4,4,37*,6,3,
Cc1nc(S/C(=C\c2ccc(OCc3ccccc3Cl)cc2)C(=O)O)n[nH]1,-2,-3,0,3,16,/,/,
CC(C)[C@H](CO)NC(=O)[C@H]1O[C@@H](n2ccc(N)nc2=O)[C@H](O)[C@@H]1O,9,/,3,7,1,/,/,
O=C(Nc1ccccc1C(=O)O)c1ccccc1,1,3,-1,-8,0,/,/,
CCCc1cc(=O)oc2cc(C)cc(OCC(=O)NC(Cc3ccc(Cl)cc3)C(=O)O)c12 (centres undefined),2,-16,-2,1,45*,47*,10*,DNA CAG DR=>30
COc1cc(/C=C2\C(=N)N3N=C(S(C)(=O)=O)SC3=NC2=O)cc(OC)c1OCCOc1ccc(C)cc1,-19,-22,5,3,57*,88*,58*,
Cc1ccc(-c2csc(NC(=O)c3cccc(C)c3)c2C(=O)O)cc1,-6,-40,-16,4,77*,58*,21*,
